Assay results from ChEMBL document CHEMBL2069168, “Synthesis and biological evaluation of truncated α-galactosylceramide derivatives focusing on cytokine induction profile” (2012).
Active and inactive are the calls of the source. The calls are words filed in the database; no cut-off is given here.

What was measured:
[1] = system: Splenocyte; test: Immunostimulatory activity in C57BL/6 mouse splenocytes assessed as IFN-gamma release at 100 ng/ml after 72 hrs by ELISA relative to OCH; type: functional
How it was run: (§1)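 Splenocytes from female C57BL/6 mice (6–8 weeks) in RPMI1640 with 10% FBS, 5×10^-5 M 2-mercaptoethanol, 1 mM pyruvate, 25 mM HEPES; 5×10^5 cells/well stimulated with glycolipid at 100 ng/ml, 72 h, 37 °C. Supernatant IL-4 and IFN-γ by ELISA; values expressed relative to OCH reference included in every run, mean of at least three experiments.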

[2] = system: Splenocyte; test: Immunostimulatory activity in C57BL/6 mouse splenocytes assessed as IL-4 release at 100 ng/ml after 72 hrs by ELISA relative to OCH; type: functional; how it was run: as §1
[3] = organism: Mus musculus; test: Immunostimulatory activity in C57BL/6 mouse splenocytes at 100 ng/ml after 72 hr assessed as IFN-gamma secretion
[4] = organism: Mus musculus; test: Immunostimulatory activity in C57BL/6 mouse splenocytes at 100 ng/ml after 72 hrs assessed as IL-4 secretion
[5] = system: Mus musculus; test: Immunosuppressive activity iv in C57BL/6 mouse assessed as inhibition of OCH-induced IFN-gamma secretion at 0.1 ug/mouse, iv administered 15 mins before OCH challenge; type: functional, organism-based
How it was run: (§2)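 Female C57BL/6 mice (9 weeks); glycolipids dissolved in 0.5% DMSO in saline. Test compound given iv via tail vein at 0.1 µg/mouse 15 min before iv OCH (0.1 µg/mouse). Sera taken 3, 6, 9 h after second injection; serum IL-4 and IFN-γ by ELISA. Mean ± SD, N = 4–5; Student's t-test versus vehicle.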

[6] = system: Mus musculus; test: Immunosuppressive activity iv in C57BL/6 mouse assessed as inhibition of OCH-induced IL-4 secretion at 0.1 ug/mouse, iv administered 15 mins before OCH challenge; type: functional, organism-based; how it was run: as §2
[7] = organism: Mus musculus; test: Immunostimulatory activity in C57BL/6 mouse natural killer cells assessed as IFN-gamma secretion at 100 ng/ml by ELISA relative to OCH; type: functional
[8] = system: Dendritic cell; test: Immunostimulatory activity in C57BL/6 mouse dendritic cells assessed as IL-12 secretion at 100 ng/ml by ELISA relative to OCH; type: functional, cell-based

| SMILES | Activity [1] [%] | Activity [2] [%] | Activity [3] [%] | Activity [4] [%] | other results |
| --- | --- | --- | --- | --- | --- |
| CCCCCCCCCCCCCCCCCCCCCC(=O)N[C@@H](CO[C@H]1O[C@H](CO)[C@H](O)[C@H](O)[C@H]1O)[C@H](O)[C@H](O)CCCCC | 46 | 51 | – | – | – |
| CCCCCCCCCCCCCCCCCCCCCCCCCC(=O)N[C@@H](CO[C@H]1O[C@H](CO)[C@H](O)[C@H](O)[C@H]1O)[C@H](O)[C@H](O)CCCCC | 504 | 129 | – | – | – |
| CCCCCCCCCCCCCCCCCCCCCCCCCC(=O)N[C@@H](CO[C@H]1O[C@H](CO)[C@H](O)[C@H](O)[C@H]1O)[C@H](O)[C@H](O)CCCCCCCCCCCCCC [RGI-7000] | 569 | 128 | – | – | – |
| CCCCCCCCCCCCCCCCCCCCCCCC(=O)N[C@@H](CO[C@H]1O[C@H](CO)[C@H](O)[C@H](O)[C@H]1O)[C@H](O)[C@H](O)CCCC | 112 | 115 | – | – | – |
| CCCCCCCCCCCCCCCCCCCCCCCC(=O)N[C@@H](CO[C@H]1O[C@H](CO)[C@H](O)[C@H](O)[C@H]1O)[C@H](O)[C@H](O)COC | – | – | 64 | 86 | – |
| CCCCCCCCCCCCCCCCCCCCCCC(=O)N[C@@H](CO[C@H]1O[C@H](CO)[C@H](O)[C@H](O)[C@H]1O)[C@H](O)[C@H](O)CCCC | 148 | 97 | – | – | – |
| CCCCCCCCCCCCCCCCCCCCCCCC(=O)N[C@@H](CC[C@H]1O[C@H](CO)[C@H](O)[C@H](O)[C@H]1O)[C@H](O)[C@H](O)CCCCC | – | – | 0 | 1 | inhibition [5]: inactive; inhibition [6]: inactive |
| CCCCCCCCCCCCCCCCCCCCCCC(=O)N[C@@H](CO[C@H]1O[C@H](CO)[C@H](O)[C@H](O)[C@H]1O)[C@H](O)[C@H](O)CCCCCC | 113 | 97 | – | – | – |
| CCCCCCCCCCCCCCCCCCCC(=O)N[C@@H](CO[C@H]1O[C@H](CO)[C@H](O)[C@H](O)[C@H]1O)[C@H](O)[C@H](O)CCCCC | 9 | 6 | – | – | – |
| CCCCCCCCCCCCCCCCCCCCCCCCCC(=O)N[C@@H](CC[C@H]1O[C@H](CO)[C@H](O)[C@H](O)[C@H]1O)[C@H](O)[C@H](O)CCCCCCCCCCCCCC | – | – | – | – | Activity [7]: Active; Activity [8]: Active |
| CCCCCCCCCCCCCCCCCCCCCCCC(=O)N[C@@H](CO[C@H]1O[C@H](CO)[C@H](O)[C@H](O)[C@H]1O)[C@H](O)[C@H](O)COc1ccccc1 | – | – | 80 | 99 | – |
| CCCCCCCCCCCCCCCCCCCCCCCCCCCC(=O)N[C@@H](CO[C@H]1O[C@H](CO)[C@H](O)[C@H](O)[C@H]1O)[C@H](O)[C@H](O)CCCCC | 761 | 178 | – | – | – |
| CCCCCCCCCCCCCCCCCCCCCCCC(=O)N[C@@H](CO[C@H]1O[C@H](CO)[C@H](O)[C@H](O)[C@H]1O)[C@H](O)[C@H](O)Cc1ccccc1 | – | – | 284 | 211 | – |
| CCCCCCCCCCCCCCCCCCCCCCCC(=O)N[C@@H](CO[C@H]1O[C@H](CO)[C@H](O)[C@H](O)[C@H]1O)[C@H](O)[C@H](O)Cc1ccc(C)cc1 | – | – | 76 | 78 | – |
| CCCCCCCCCCCCCCCCCCCCCCCC(=O)N[C@@H](CO[C@H]1O[C@H](CO)[C@H](O)[C@H](O)[C@H]1O)[C@H](O)[C@H](O)COCCCCCCCCCCCC | – | – | 227 | 78 | – |
| CCCCCCCCCCCCCCCCCCCCCCCCC(=O)N[C@@H](CO[C@H]1O[C@H](CO)[C@H](O)[C@H](O)[C@H]1O)[C@H](O)[C@H](O)CCCCC | 103 | 154 | – | – | – |
| CCCCCCCCCCCCCCCCCCCCCCC(=O)N[C@@H](CO[C@H]1O[C@H](CO)[C@H](O)[C@H](O)[C@H]1O)[C@H](O)[C@H](O)CCCCC | 93 | 103 | – | – | – |
| CCCCCCCCCCCCCCCCCCCCCCCC(=O)N[C@@H](CO[C@H]1O[C@H](CO)[C@H](O)[C@H](O)[C@H]1O)[C@H](O)[C@H](O)CC1CCCC1 | – | – | 74 | 98 | – |
| CCCCCCCCCCCCCCCCCCCCCCCC(=O)N[C@@H](CO[C@H]1O[C@H](CO)[C@H](O)[C@H](O)[C@H]1O)[C@H](O)[C@H](O)COCCC | – | – | 161 | 103 | – |
| CCCCCCCCCCCCCCCCCCCCCCCC(=O)N[C@@H](CO[C@H]1O[C@H](CO)[C@H](O)[C@H](O)[C@H]1O)[C@H](O)[C@H](O)CCCCC | 100 | 100 | 100 | 100 | – |
| CCCCCCCCCCCCCCCCCCCCCCCC(=O)N[C@@H](CO[C@H]1O[C@H](CO)[C@H](O)[C@H](O)[C@H]1O)[C@H](O)[C@H](O)CCc1ccccc1 | – | – | 35 | 57 | – |
| CCCCCCCCCCCCCCCCCCCCCCCC(=O)N[C@@H](CO[C@H]1O[C@H](CO)[C@H](O)[C@H](O)[C@H]1O)[C@H](O)[C@H](O)CCC | 96 | 105 | – | – | – |
